The source of these data is ChEMBL document CHEMBL1275508, “Edelfosine induces an apoptotic process in Leishmania infantum that is regulated by the ectopic expression of Bcl-XL and Hrk” (2008).

For experiment [1], the system named is Leishmania infantum. The experiment is described as follows: Antimicrobial activity against Leishmania infantum promastigotes assessed as increase in hypodiploid cell formation after 24 hrs by flow cytometry. Type of experiment: functional, organism-based. The gist of the method: (§1)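 Exponentially growing L. infantum promastigotes (2 × 10^6/ml, strain M/CAN/ES/96/BCN150 MON-1) exposed 24 h to increasing drug concentrations; DNA content analysed by flow cytometry, scoring percentage of hypodiploid cells as DNA degradation.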
On the technique in general: In flow cytometry, cells or beads pass a laser one at a time.

For experiment [2], the system named is Leishmania infantum. The experiment is described as follows: Antimicrobial activity against Leishmania infantum promastigotes assessed as increase in DNA degradation after 24 hrs by flow cytometry. Type of experiment: functional, organism-based. A digest of the protocol:
as §1

In experiment [3] the test system is Leishmania infantum. Kind of experiment: Antimicrobial activity against Leishmania infantum promastigotes. Type of experiment: functional. As to conditions: read-out: LD50 (the source's name). A digest of the protocol: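 L. infantum promastigotes (M/CAN/ES/96/BCN150 MON-1), exponentially growing at 2 × 10^6 parasites/ml, incubated 24 h with increasing drug concentrations; stained with 5 µM propidium iodide and dead (PI-positive) parasites counted by flow cytometry; 50% lethal dose estimated from concentration–response fit.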

For experiment [4], the system named is Leishmania infantum. The experiment is described as follows: Induction of apoptosis in Leishmania infantum promastigotes cells harboring with plasmid pX63 carrying Bcl-XL gene at 40 uM after 24 hrs by TUNEL assay. Type of experiment: functional. The gist of the method: (§2)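 Wild-type promastigotes or those transfected with empty pX63, pX63-bcl-XL (HA-tagged) or pX63-hrk (FLAG-tagged) left untreated or exposed to 40 µM drug for 24 h; DNA nicks labelled by TUNEL, imaged by confocal microscopy with PI and DIC; percentage TUNEL-positive cells from image analysis, mean ± SD, n = 3.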

Experiment [5] concerns Leishmania infantum. Kind of experiment: Induction of apoptosis in wild-type Leishmania infantum promastigotes cells at 40 uM after 24 hrs by TUNEL assay. Type of experiment: functional. The gist of the method: as §2
Experiment [6] has as its system Leishmania infantum. The experiment is described as follows: Induction of apoptosis in Leishmania infantum promastigotes cells harboring with plasmid pX63 carrying Hrk gene at 40 uM after 24 hrs by TUNEL assay. Type of experiment: functional. The gist of the method: as §2
Experiment [7] relates to Leishmania infantum. Kind of experiment: Induction of apoptosis in Leishmania infantum promastigotes cells harboring pX63 expression vector at 40 uM after 24 hrs by TUNEL assay. Type of experiment: functional. The gist of the method:
as §2

`CCCCCCCCCCCCCCCCOP(=O)([O-])OCC[N+](C)(C)C` [MILTEFOSINE]: the Activity result with Leishmania infantum [1] and in the experiment with Leishmania infantum [2] was “Dose-dependent effect” throughout. For the same molecule, the LC50 in the experiment with Leishmania infantum [3] turned out to be 47 µM.

As for `CCCCCCCCCCCCCCCCCCOCC(COP(=O)([O-])OCC[N+](C)(C)C)OC` (stereo not given) [EDELFOSINE], the Activity result in the experiment on Leishmania infantum [1] was “Dose-dependent effect”; in the experiment on Leishmania infantum [4], 26.7%; with Leishmania infantum [5], 42.5%; in the experiment on Leishmania infantum [6] it was 92.5%; in the experiment on Leishmania infantum [2], “Dose-dependent effect”; in the experiment with Leishmania infantum [7], 47.4%. Also, the LC50 in the experiment with Leishmania infantum [3] is 27 µM.
